# T cruzi repl: blocks replication of Trypanosoma cruzi; T. cruzi beta-gal in NIH3T3, luminescence, 90 h; inhibition, % (test concentration not listed); 300,000 tested, 1.4% active; AID 1885;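 active = mean inhibition across valid replicates above about 55%, limit read from the data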;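 also: signal also drops with host cell toxicity which is not excluded here; 0% = plate median of DMSO wells and 100% = zero luminescence signal; higher percent means less beta-gal luminescence so fewer parasites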
#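 Assay system: NIH/3T3 fibroblasts plus reporter T. cruzi. Amount: NIH/3T3 cells, 5,000 per well. Buffer or medium: DMEM, 2% fetal bovine serum. Doses: compound pinned at 50 nL/well, DMSO. Schedule: ≥90 h infection period, 3 h prior cell attachment. Signal: luminescent β-galactosidase signal after 60 min lysis. Read-out: parasite load inhibition, %.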
# HDAC3 inh: human HDAC3 inhibition; O15379; recombinant HDAC3, fluorogenic peptide/trypsin coupled, fluorescence; inhibition, % at 8.3 µM; 320,000 tested, 0.15% active; in the data active = inhibition above about 26%, passing the limit was not always enough
# Target sequence (O15379 whole entry, looked up): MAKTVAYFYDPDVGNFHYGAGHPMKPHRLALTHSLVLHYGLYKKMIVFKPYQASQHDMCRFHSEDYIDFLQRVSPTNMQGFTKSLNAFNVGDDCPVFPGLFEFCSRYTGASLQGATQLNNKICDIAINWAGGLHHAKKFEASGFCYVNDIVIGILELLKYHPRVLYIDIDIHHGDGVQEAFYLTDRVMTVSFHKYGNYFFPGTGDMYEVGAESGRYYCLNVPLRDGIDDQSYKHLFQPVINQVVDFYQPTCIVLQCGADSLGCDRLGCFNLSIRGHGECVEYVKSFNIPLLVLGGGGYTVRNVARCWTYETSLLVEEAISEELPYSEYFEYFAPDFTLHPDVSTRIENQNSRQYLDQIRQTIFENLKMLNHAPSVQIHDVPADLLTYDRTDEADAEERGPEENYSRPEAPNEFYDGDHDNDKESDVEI
# PolyA inhibitor: blocks polyadenylation in yeast reporter cells; S. cerevisiae SKY197-pL101 polyadenylation reporter, beta-gal luminescence; efflux-impaired pdr1/pdr3 knockout yeast; score 100 = 6 SD above DMSO; activity score, % at 12 µM; 300,000 tested, 0.02% active; AID 1875;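 active = lowest replicate activity score at least 50, where 100 means six control SD above control mean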;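 also: yeast exposed to compound for 9 h at 30 °C; higher score means more reporter readthrough which indicates perturbed polyadenylation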
# AI-2 QS modul: Vibrio harveyi AI-2 quorum sensing modulation; activity change, % at 7.5 µM; Vibrio harveyi JMH597 AI-2 luminescence/OD600 ratio, 9 h; hits give low values; strain lacks LuxN and CqsS sensors; 0 = neutral-control median; 300,000 tested, 0.4% active; in the data active = activity change below about -75%, passing the limit was not always enough;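 also: luminescence divided by OD600 gain over 9 h not by final OD600 alone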
# Efflux pump mplx: blocks antifungal efflux pumps in multiplex yeast assay; inhibition, % at 10 µM; 330,000 tested, 0.44% active; S. cerevisiae Candida pump triplex, Nile Red efflux;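 active = plate passing quality check with inhibition over a set limit, or well fluorescence over plate mean plus 4 SD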;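 also: Nile Red retained in pooled yeast measured as flow cytometry median fluorescence; 0% = buffer negative control and 100% = Enniatin B positive control; higher means more Nile Red kept so more efflux inhibition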
# An asterisk follows results filed as active; u = inconclusive; x = no result shown. An excerpt weighted towards active compounds, which were near 2.2% of everything screened.
SMILES,T cruzi repl,HDAC3 inh,PolyA inhibitor,AI-2 QS modul,Efflux pump mplx
COc1ccc(S(=O)(=O)N2CCCC2C(=O)n2nc(C)cc2C)cc1 (stereo not drawn),-13,4,-2,19,0
Cc1cc(C)c(S(=O)(=O)NCc2cccnc2)c(C)c1,-14,-1,-6,8,0
CC(C)Cc1nnc(NC(=O)CCC(=O)N2CCN(Cc3ccc(Cl)cc3)CC2)s1,38,-1,13,18,0
Cc1oc2ccc(NS(=O)(=O)c3ccc(F)cc3)cc2c1C(=O)O,-13,-1,1,x,0
CCOC(=O)C(=O)Nc1nccs1,-14,-1,-4,14,0
O=C(NCc1ccc2c(c1)OCO2)c1cc(COc2c(F)cccc2F)on1,-9,4,-11,-30,0
Cc1cc(C)cc(OCC(=O)N/N=C/c2ccc([N+](=O)[O-])o2)c1,60*,0,-8,u,0
CCOc1ccc(-c2cccc(NC(=O)c3cccs3)c2)nn1,-11,-2,4,32,0
O=C(NC(NC(=S)Nc1ccc(Cl)cc1Cl)C(Cl)(Cl)Cl)c1cccc([N+](=O)[O-])c1 (stereo not drawn),74*,7,2,31,0
COc1ccc(CCNC(=O)c2cc3c(=O)n4ccccc4nc3n(C3CCCCC3)c2=N)cc1,60*,-11,-10,18,0
O=C(NCCCNC(=O)c1ccccc1F)c1ccco1,5,-6,8,15,0
CCCCCCCC(=O)N/N=C/c1ccc([N+](=O)[O-])o1,47,15,-20,-132*,0
Cc1cccnc1CN1CCN(Cc2nc(C(c3ccccc3)c3ccccc3)no2)CC1,6,2,16,15,0
O=S1(=O)[C@H]2C[C@@H]3CC[C@]2(CN1Cc1cccc(F)c1)O3,-24,-4,-10,19,0
CCC(C)NCCOCCOc1ccc(Cl)c(C)c1C (stereo not drawn),59*,-4,-6,8,0
CN1CCN(C(=O)CCc2ccc(S(=O)(=O)NC3CCCCC3)cc2)CC1,59*,3,18,6,0
Cc1nn(C(=O)c2ccccc2)c2c1C(=O)CC(C)(C)C2,12,91*,13,27,0
C/C(Cl)=C/Cc1c(C)[nH]c2c(ccc3ccccc32)c1=O,24,-4,15,29,0
CCCOP(=O)(c1ccc(N(C)C)cc1)C(Nc1ccccc1)c1ccc(C)cc1 (stereo not drawn),x,3,59*,15,0
CCOC(=O)N/N=C\c1ccc(-c2cc(Cl)ccc2Cl)o1,33,4,-5,2,0
CCCCCCCCCCCC(=O)N/N=C/c1ccco1,-4,-2,82*,-13,0
CCN1CCN(CC(O)COCC2COc3ccccc3O2)CC1 (stereo not drawn),1,-3,4,18,0
COC(=O)[C@@H]1Cc2c([nH]c3ccccc23)C(C)(C)N1C(=O)CCl,63*,-3,-8,29,0
Cc1ccc(CNC(=O)CCCc2ccccc2)cc1,-7,-1,-5,8,0
COc1ccc(CN2CCCC(N3CCN(c4cccc(Cl)c4)CC3)C2)cc1OC (stereo not drawn),56*,7,-7,-1,0
SMILES,T cruzi repl,HDAC3 inh,PolyA inhibitor,AI-2 QS modul,Efflux pump mplx
O=[N+]([O-])c1ccc(N/N=C/c2sc(N3CCOCC3)nc2-c2ccccc2)c(S(=O)(=O)Nc2ccc(Cl)cc2)c1,84*,x,17,11,x
CC1CN(CCOc2ccc([N+](=O)[O-])cc2)CC(C)O1 (stereo not drawn),-7,1,-2,24,0
O=C(Cn1nc(-c2ccc(F)cc2)ccc1=O)Nc1ccc2c(c1)OCCO2,-6,2,3,8,0
CCCC(C)NC(=O)c1sc2nc3n(c(=O)c2c1C)CCC3 (stereo not drawn),3,u,22,-1,0
CCOC(=O)c1sc2nc(CC(=O)OC)nc(N3CCN(c4ccc(OC)cc4)CC3)c2c1C,63*,-1,14,13,0
CC(=O)Nc1cccc(NC(=O)c2ccc(COc3ccccc3)cc2)c1,-4,x,-12,-12,x
CSc1ccc(NC(=O)Nc2cccn(Cc3ccccc3F)c2=O)cc1,59*,9,-14,17,0
CCN(CC)CCN(C(=O)c1ccc(S(=O)(=O)N2CCCCC2)cc1)c1nc2cc3c(cc2s1)OCO3,63*,8,23,16,0
CC1CCN(c2ccc(NC(=O)c3ccc([N+](=O)[O-])o3)cc2)CC1,72*,x,-19,27,0
O=C(N/N=C/c1ccc(F)cc1)c1c(O)c2ccccc2[nH]c1=O,2,3,60*,8,0
NC(=O)[C@H]1CC2(CC(c3cccc(NC(=O)[C@H]4CCC(=O)N4)c3)=NO2)CN1C(=O)c1cc([N+](=O)[O-])cc([N+](=O)[O-])c1 (stereo partly drawn),-3,39*,21,16,0
CCCOC(=O)c1cccc(Nc2nc(-c3cccnc3)nc3ccccc23)c1,65*,6,3,16,0
CCCCC(=O)NC(c1ccccc1OC)c1ccc2cccnc2c1O (stereo not drawn),57*,-5,-10,6,0
Cc1ccc(C(=O)N2CCCC(CCC(=O)NCc3ccccc3F)C2)cn1 (stereo not drawn),-9,6,0,5,0
Oc1ccccc1N=Nc1nc(-c2ccccc2)c(-c2ccccc2)[nH]1,63*,-11,-6,-14,0
CC(=O)Oc1ccccc1/C=C/c1ccc2ccccc2[n+]1C,-6,11,u,6,0
N#CCCn1cc(/C=N/O)c(-c2ccccc2)n1,x,1,x,x,0
O=S(=O)(c1ccc(Cl)cc1)N1CCN(Cc2c[nH]c3ccccc23)CC1,-6,-1,29,11,0
Cc1cc2nc3ccc(=[N+](C)C)cc-3sc2cc1N,69*,x,19,-33,x
O=C(CSc1nccc(=O)[nH]1)NC1CCCCCCC1,x,-4,x,x,0
COc1ccc(-n2nc(C(=O)c3cccs3)cc(-c3nc4ccccc4[nH]3)c2=N)cc1,73*,0,-11,16,0
CN(Cc1ccc(Cl)cc1Cl)C(=O)c1cccc(S(=O)(=O)N2CCN(c3ccccc3)CC2)c1,60*,x,-14,10,0
